Here are results for twelve compounds from ChEMBL document CHEMBL1147088, “Small molecule obatoclax (GX15-070) antagonizes MCL-1 and overcomes MCL-1-mediated resistance to apoptosis” (Proc Natl Acad Sci U S A, 2007).

The target in experiment [1] is Apoptosis regulator Bcl-2 (Homo sapiens, UniProt P10415). Kind of experiment: Binding affinity to BCL2.
Experiment [2] relates to KB. Kind of experiment: Depletion of cytochrome c in mitochondria of human KB cells at 2.0 uM. The format is functional, cell-based. The essentials: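 Mitochondria isolated from KB cells were incubated 30 min at 37°C with DMSO or compound, then reisolated. Mitochondrial pellet and post-mitochondrial supernatant were analysed by SDS/PAGE and cytochrome c immunoblot, with actin and a control protein as loading controls.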

Experiment [3] has as its system Saccharomyces cerevisiae. Kind of experiment: Growth inhibition of Saccharomyces cerevisiae W301. The format is functional, organism-based. A digest of the protocol: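 W301 yeast transformed with BCL-family/BAX/BAK or control vectors, then grown in synthetic complete medium with 2% raffinose and 2% galactose. Seeded at 0.01 OD units and shaken 48 h at 30°C. Compound or vehicle was added to growth medium with final DMSO 0.67%. Cell density was the read-out, and IC50 values were recorded.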

Active and inactive are the calls of the source. The calls are words filed in the database; no cut-off is given here. Where only a bound is given, the exact number is not on record here.

Sequence of Apoptosis regulator Bcl-2 (P10415 whole entry): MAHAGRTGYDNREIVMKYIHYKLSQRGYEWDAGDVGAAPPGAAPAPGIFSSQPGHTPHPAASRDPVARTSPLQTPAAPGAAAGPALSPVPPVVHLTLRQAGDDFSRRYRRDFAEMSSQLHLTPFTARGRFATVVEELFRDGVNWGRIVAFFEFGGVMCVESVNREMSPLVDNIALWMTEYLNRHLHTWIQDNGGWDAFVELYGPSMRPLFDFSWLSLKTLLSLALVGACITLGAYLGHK

As for `O=C(O[C@H]1Cc2c(O)cc(O)cc2OC1c1cc(O)c(=O)c2c(O)c(O)cc([C@H]3Oc4cc(O)cc(O)c4C[C@H]3O)c2c1)c1cc(O)c(O)c(O)c1` (some centres not stated), in experiment [1], affinity was put at a Ki of 1230 nM.

On to `COC(=O)NC(CCSC)C(=O)Oc1ccc(Nc2nc3c(s2)C(=O)c2ccccc2C3=O)cc1` (configuration not stated), for which the Ki (usually a measure of affinity in units of concentration, obtained from inhibition or displacement) in experiment [1] was 1290 nM.

As for `CC[C@H](C)[C@H](NC(=O)[C@H](CC(N)=O)NC(=O)[C@H](CCCNC(=N)N)NC(=O)[C@@H](NC(=O)[C@@H](NC(=O)[C@H](CC(=O)O)NC(=O)[C@@H](N)CCC(=O)O)[C@@H](C)CC)[C@@H](C)CC)C(=O)N[C@@H](C)C(=O)N[C@@H](CCCNC(=N)N)C(=O)N[C@@H](Cc1cnc[nH]1)C(=O)N[C@@H](CC(C)C)C(=O)N[C@@H](C)C(=O)N[C@@H](CCC(N)=O)C(=O)N[C@H](C(=O)NCC(=O)N[C@@H](CC(=O)O)C(=O)N[C@@H](CO)C(=O)N[C@@H](CCSC)C(=O)N[C@@H](CC(=O)O)C(=O)N[C@@H](CCCNC(=N)N)C(=O)O)C(C)C`, the outcome in experiment [2] was Active.

On to `Oc1cc(O)c2c(c1)O[C@H](c1ccc(O)c(O)c1)[C@H](O)C2` [(-)-EPICATECHIN], for which the Ki in experiment [1] is over 100000 nM.

For `CCCC[C@H]1C(=O)O[C@H](C)[C@H](NC(=O)c2cccc(NC=O)c2O)C(=O)O[C@@H](C)[C@@H]1OC(=O)CC(C)C` [ANTIMYCIN A3], the inhibition constant Ki in experiment [1] is 832 nM.

As for `CC[C@@]1(O)C(=O)OCc2c1cc1n(c2=O)Cc2cc3ccccc3nc2-1` [CAMPTOTHECIN], the half-inhibitory concentration (IC50) (in general, the point on the concentration scale where inhibition reaches its midpoint) in experiment [3] was over 200000 nM.

`Oc1cc(O)c2c(c1)O[C@H](c1ccc(O)c(O)c1)[C@H](O)C2` [CATECHIN]: the Ki in experiment [1] is over 100000 nM.

The compound `COc1cccc2c1C(=O)c1c(O)c3c(c(O)c1C2=O)C[C@@](O)(C(=O)CO)C[C@@H]3O[C@H]1C[C@H](N)[C@H](O)[C@H](C)O1` [DOXORUBICIN] came in with a half-inhibitory concentration (IC50) in experiment [3] of 10000 nM.

`O=C(O[C@@H]1Cc2c(O)cc(O)cc2O[C@@H]1c1ccc(O)c(O)c1)c1cc(O)c(O)c(O)c1` [EPICATECHIN GALLATE]: affinity in experiment [1] was put at a Ki of 229 nM.

In experiment [1], `Oc1cc(O)c2c(c1)O[C@H](c1cc(O)c(O)c(O)c1)[C@H](O)C2` [EPIGALLOCATECHIN] gave a Ki of over 100000 nM.

For `O=C(O[C@@H]1Cc2c(O)cc(O)cc2O[C@@H]1c1cc(O)c(O)c(O)c1)c1cc(O)c(O)c(O)c1` [EPIGALOCATECHIN GALLATE], the Ki in experiment [1] was 234 nM.

With `O=c1c(O)cc([C@H]2Oc3cc(O)cc(O)c3C[C@H]2O)cc2c([C@H]3Oc4cc(O)cc(O)c4C[C@H]3O)cc(O)c(O)c12` [THEAFLAVIN], the Ki in experiment [1] was 692 nM.
